Test results reported in ChEMBL document CHEMBL1125360 (J Med Chem, 1992).

Columns and labels:
[1] = target: Mu-type opioid receptor (Cavia porcellus) (UniProt P97266); assay: Selectivity for mu to delta opioid receptors was determined
[2] = species: Cavia porcellus; assay: The compound was evaluated for antagonistic activity by incubating with the smooth muscle preparation (GPI) for 15 min prior to testing with Ethylketazocine (EK); format: functional, Muscle tissue
Outline: (§1)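 Electrically stimulated guinea pig ileal longitudinal muscle or mouse vas deferens. Test ligand incubated 15 min before standard agonist challenge (morphine, ethylketazocine or DADLE). Ligand at 100 nM, or at 10, 20 or 30 nM when it had agonist activity, kept at or below its ED20.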

[3] = species: Mus musculus; assay: The compound was evaluated for antagonistic activity by incubating with the smooth muscle preparation (MVD) for 15 min prior to testing with morphine; format: functional, Muscle tissue; outline: as §1
[4] = species: Mus musculus; assay: The compound was evaluated for antagonistic activity by incubating with the smooth muscle preparation (MVD) for 15 min prior to testing with DADLE; format: functional, Muscle tissue; outline: as §1
[5] = species: Mus musculus; assay: The compound was tested for opioid agonist activity against mouse vas deferens (MVD); format: functional
Outline: (§2)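 Electrically stimulated guinea pig ileal longitudinal muscle and mouse vas deferens. For full agonists, 4-6 concentrations gave concentration-response curves compared with standard agonists in the same preparation. IC50 is the concentration giving a half-maximal response, with 95% confidence limits.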

[6] = species: Cavia porcellus; assay: The compound was tested for opioid agonist activity against guinea pig ileal longitudinal muscle (GPI); format: functional, Muscle tissue; outline: as §2
[7] = tested on: Delta-type opioid receptor; assay: Selectivity for kappa to delta opioid receptors was determined; conditions: Cavia porcellus
[8] = target: Kappa-type opioid receptor (Cavia porcellus, UniProt P41144); assay: The compound was evaluated for binding affinity against the opioid receptor kappa in guinea pig brain membranes using [3H]- U-69,593; format: cell membranes, Membrane
Outline: (§3)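 Competition binding on guinea pig brain membranes. δ sites labelled with [3H]DPDPE, μ with [3H]DAMGO, κ with [3H]U69593. A footnote also describes κ labelling with [3H]ethylketazocine in the presence of 1 µM DAMGO.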

[9] = species: Cavia porcellus; assay: The compound was evaluated for antagonistic activity by incubating with the smooth muscle preparation (GPI) for 15 min prior to testing with morphine; format: functional, Muscle tissue; outline: as §1
[10] = target: Mu-type opioid receptor (Cavia porcellus, UniProt P97266); assay: The compound was evaluated for binding affinity against opioid receptor mu in guinea pig brain membranes using [3H]- DAMGO as ligand; format: cell membranes, Membrane; outline: as §3
[11] = species: Mus musculus; assay: The compound was evaluated for antinociceptive potency using tail flick assay in mice; format: functional
Outline: (§4)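 Mouse antinociception by abdominal stretch or tail flick assay. Test compound given icv. ED50 in nmol/mouse with 95% confidence limits.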

[12] = species: Mus musculus; assay: The compound was evaluated for antinociceptive potency using abdominal stretch assay in mice; format: functional, Abdomen; design: unit not given here; outline: as §4
[13] = species: Cavia porcellus; assay: Antagonistic activity against EK in guinea pig ileal longitudinal muscle (GPI); format: functional, Muscle tissue; outline: as §1
[14] = target: Opioid receptor (Mus musculus, UniProt P42866+P32300+P33534); assay: Compound was tested for agonistic activity against the opioid receptor in electrically stimulated mouse vas deference; format: functional; outline: as §2
[15] = species: Cavia porcellus; assay: Antagonistic activity against morphine in guinea pig ileal longitudinal muscle (GPI); format: functional, Muscle tissue; outline: as §1
[16] = species: Mus musculus; assay: Antagonistic activity against DADLE in smooth muscle preparation (MVD); format: functional, Muscle tissue; outline: as §1
[17] = species: Mus musculus; assay: Antagonistic activity against morphine in smooth muscle preparation (MVD); format: functional, Muscle tissue; outline: as §1
[18] = species: Cavia porcellus; assay: Opiod agonistic activity against delta enriched smooth muscle preparation; format: functional; conditions: Muscle tissue

Chain of Kappa-type opioid receptor (P41144 whole entry): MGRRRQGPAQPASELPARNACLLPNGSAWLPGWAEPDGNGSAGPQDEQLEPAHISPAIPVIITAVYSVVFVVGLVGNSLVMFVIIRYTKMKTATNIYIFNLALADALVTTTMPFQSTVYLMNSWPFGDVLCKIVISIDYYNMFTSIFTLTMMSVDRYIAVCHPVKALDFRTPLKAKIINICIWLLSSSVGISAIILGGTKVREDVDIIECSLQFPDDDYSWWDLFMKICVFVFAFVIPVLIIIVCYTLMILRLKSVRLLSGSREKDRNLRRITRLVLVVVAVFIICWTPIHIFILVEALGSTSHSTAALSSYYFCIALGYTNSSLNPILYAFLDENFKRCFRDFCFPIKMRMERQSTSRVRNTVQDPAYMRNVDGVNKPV
Chain of Mu-type opioid receptor (P97266 whole entry): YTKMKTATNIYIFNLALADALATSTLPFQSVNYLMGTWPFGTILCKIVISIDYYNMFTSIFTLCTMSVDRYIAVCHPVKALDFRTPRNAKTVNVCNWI
Chain of Mu-type opioid receptor (Cavia porcellus) (P97266 whole entry): as above

| Structure (SMILES) | Ratio [1] | IC50 ratio [2] | IC50 ratio [3] | IC50 ratio [4] | Max response [5] | Max response [6] | Ratio [7] | Ki [8] | IC50 ratio [9] | Ki [10] | ED50 [11] | ED50 [12] | IC50 ratio [13] | IC50 [14] | IC50 ratio [15] | IC50 ratio [16] | IC50 ratio [17] | IC50 [18] |
| --- | --- | --- | --- | --- | --- | --- | --- | --- | --- | --- | --- | --- | --- | --- | --- | --- | --- | --- |
| Oc1ccc2c3c1O[C@H]1c4[nH]c5ccccc5c4C[C@H]4[C@@H](C2)N(C/C=C/c2ccccc2)CC[C@]314 | > 9 | 0.9 | 1.1 | 0.8 | 19% | 2% | > 9 | > 1000 nM | 0.8 | > 1000 nM | – | – | – | – | – | – | – | – |
| CSCC[C@H](NC(=O)[C@H](Cc1ccc(O)cc1)NC(=O)CNC(=O)CNC(=O)[C@H](Cc1ccccc1)NC(=O)[C@H](CC(C)C)NC(=O)[C@H](N)CO)C(=O)N[C@H](C(=O)O)[C@@H](C)O | – | – | – | – | – | – | – | – | – | – | 0.45 nmol/mouse | 0.0032 | – | – | – | – | – | – |
| CN1CC[C@]23c4c5ccc(O)c4O[C@H]2c2oc4ccccc4c2C[C@@]3(O)[C@H]1C5 | – | 0.8 | 0.8 | 10.2 | 41% | 23% | – | – | 0.5 | – | – | – | – | – | – | – | – | – |
| Oc1ccc2c3c1O[C@H]1c4[nH]c5ccccc5c4C[C@H]4[C@@H](C2)N(CCc2ccccc2)CC[C@]314 | 8 | – | – | – | – | 1900% | 120 | 2620 nM | – | 173 nM | 6.3 nmol/mouse | – | 0.9 | 179 nM | 0.8 | 0.6 | 0.9 | 174 nM |
| Oc1ccc2c3c1O[C@H]1c4[nH]c5ccccc5c4C[C@H]4C(C2)NCC[C@]314 | 71 | – | – | – | – | 20% | 176 | 5.3 nM | – | 375 nM | – | – | 1.3 | 85 nM | 0.6 | 0.8 | 1 | – |
| CN1CC[C@]23c4c5ccc(O)c4O[C@H]2c2c(c4ccccc4n2C)C[C@@]3(O)[C@H]1C5 | – | – | – | – | 23% | 9% | – | – | – | – | – | 0.01 | 0.5 | – | 0.7 | 1.2 | 1 | – |
